Laboratory results published in ChEMBL document CHEMBL2380254, “Optimization of tocotrienols as antiproliferative and antimigratory leads” (Eur J Med Chem, 2013).

What was measured:
IGROV-1 = assay: Growth inhibition of human IGROV1 cells assessed as cell growth at 10 uM after 48 hrs by sulforhodamine B assay; assay type: functional; conditions: IGROV-1, 48 h, read-out: Activity
Procedure, shortened: (§1)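 NCI-60 single-dose screen at 10 µM: cells in RPMI 1640 with 5% FBS, preincubated 24 h, then exposed 48 h at 37 °C. TCA fixation (16% final for suspension cells), SRB staining, absorbance 515 nm. Percent growth relative to time-zero and untreated control plates; negative values indicate cell kill.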

MCF7 = assay: Growth inhibition of human MCF7 cells assessed as cell growth at 10 uM after 48 hrs by sulforhodamine B assay; assay type: functional; conditions: MCF7, 48 h, read-out: Activity
Procedure, shortened: (§2)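 Single-dose NCI-60 screen: adherent cells in RPMI 1640 with 5% FBS were exposed to 10 µM for 48 h at 37 °C after a 24 h preincubation. They were fixed in situ with cold TCA (10% final), stained with 0.4% SRB in 1% acetic acid, solubilized in 10 mM Tris base, and read at 515 nm. Percent growth was taken relative to time-zero and control plates.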

[1] = Antiproliferative activity against mouse +SA cells by MTT assay; assay type: functional, cell-based; conditions: +SA cell
Procedure, shortened: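 Mouse +SA mammary epithelial cells in serum-free DMEM/F12 with BSA, transferrin, insulin and EGF. Compounds from DMSO stock conjugated to BSA (overnight, 37 °C); 0–40 µM, final DMSO <0.1%. MTT 0.42 mg/mL for 4 h at 37 °C, isopropanol solubilization, OD 570 nm. Cell number from a standard curve; IC50 by non-linear regression.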

NCI-H322M = assay: Growth inhibition of human NCI-H322M cells assessed as cell growth at 10 uM after 48 hrs by sulforhodamine B assay; assay type: functional; conditions: read-out: Activity; procedure, shortened: as §2
SN12C = assay: Growth inhibition of human SN12C cells after 48 hrs by sulforhodamine B assay; assay type: functional
Procedure, shortened: (§3)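 NCI-60 five-dose screen. Cells were grown in RPMI 1640 with 5% FBS and 2 mM L-glutamine, plated at 5000–40,000 cells/well and incubated 24 h before dosing, with T0 plates TCA-fixed. DMSO stocks were diluted to doses of […] and exposed 48 h at 37 °C, 5% CO2. Cells were fixed with cold TCA (final 10%, 60 min, 4 °C), stained with 0.4% SRB in 1% acetic acid for 10 min, solubilized in 10 mM trizma base and read at 515 nm. GI50 is where 100×(T−T0)/(C−T0)=50.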

U-251 = assay: Growth inhibition of human U251 cells after 48 hrs by sulforhodamine B assay; assay type: functional; conditions: U-251, 48 h; procedure, shortened: as §3
MDA-MB-435 = assay: Growth inhibition of human MDA-MB-435 cells after 48 hrs by sulforhodamine B assay; assay type: functional; conditions: MDA-MB-435, 48 h
Procedure, shortened: (§4)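 NCI-60 panel cells grown in RPMI 1640 with 5% FBS and 2 mM L-glutamine, seeded at 5000–40,000 cells/well and preincubated 24 h. Five 10-fold dilutions (0.001–100 µM) from DMSO stocks were added for 48 h at 37 °C. Adherent cells were fixed with cold TCA (10% final) for 60 min at 4 °C, stained with 0.4% SRB, and read at 515 nm. GI50 was set where 100×(T−T0)/(C−T0)=50.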

UO-31 = assay: Growth inhibition of human UO31 cells after 48 hrs by sulforhodamine B assay; assay type: functional; conditions: UO-31, 48 h; procedure, shortened: as §3
PC-3 = assay: Growth inhibition of human PC3 cells after 48 hrs by sulforhodamine B assay; assay type: functional; conditions: PC-3, 48 h; procedure, shortened: as §4
T47D = assay: Growth inhibition of human T47D cells assessed as cell growth at 10 uM after 48 hrs by sulforhodamine B assay; assay type: functional; conditions: read-out: Activity
Procedure, shortened: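 Single-dose NCI-60 test at 10 µM. Cells were grown in RPMI 1640 with 5% FBS and 2 mM L-glutamine, preincubated 24 h, with T0 plates TCA-fixed. Exposure was 48 h at 37 °C, 5% CO2. Cells were fixed with cold TCA (final 10%, 4 °C, 60 min), stained with SRB and read at 515 nm. Percent growth was taken relative to T0 and untreated control; negative values denote cell kill.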

BT-549 = assay: Growth inhibition of human BT549 cells after 48 hrs by sulforhodamine B assay; assay type: functional; conditions: BT-549, 48 h
Procedure, shortened: (§5)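 NCI-60 screen: cells in RPMI 1640 with 5% FBS and 2 mM glutamine, 5000–40,000 cells/well, preincubated 24 h. Five concentrations (10-fold dilutions; 100 to 0.001 µM) applied for 48 h at 37 °C. TCA fixation, SRB stain, absorbance at 515 nm. Time-zero plates included; GI50 where 100×(T−T0)/(C−T0)=50.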

[2] = Growth inhibition of human Hs 578T cells after 48 hrs by sulforhodamine B assay; assay type: functional; procedure, shortened: as §5
DU-145 = assay: Growth inhibition of human DU145 cells assessed as cell growth at 10 uM after 48 hrs by sulforhodamine B assay; assay type: functional; conditions: DU-145, 48 h, read-out: Activity; procedure, shortened: as §1
SK-MEL-28 = assay: Growth inhibition of human SK-MEL-28 cells assessed as cell growth at 10 uM after 48 hrs by sulforhodamine B assay; assay type: functional; conditions: SK-MEL-28, 48 h, read-out: Activity; procedure, shortened: as §2
[3] = Growth inhibition of human EKVX cells assessed as cell growth at 10 uM after 48 hrs by sulforhodamine B assay; assay type: functional; conditions: read-out: Activity; procedure, shortened: as §1
ACHN = assay: Growth inhibition of human ACHN cells assessed as cell growth at 10 uM after 48 hrs by sulforhodamine B assay; assay type: functional; conditions: read-out: Activity; procedure, shortened: as §1
MOLT-4 = assay: Growth inhibition of human MOLT4 cells after 48 hrs by sulforhodamine B assay; assay type: functional; conditions: MOLT-4, 48 h
Procedure, shortened: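 NCI-60 suspension lines in RPMI 1640 with 5% FBS and 2 mM L-glutamine, preincubated 24 h. A five-concentration 10-fold series (0.001–100 µM) was given for 48 h at 37 °C. Settled cells were fixed with 80% TCA (16% final), stained with SRB, and read at 515 nm. GI50 was taken where 100×(T−T0)/(C−T0)=50, with T0 plates fixed at drug addition.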

OVCAR-3 = assay: Growth inhibition of human OVCAR3 cells assessed as cell growth at 10 uM after 48 hrs by sulforhodamine B assay; assay type: functional; conditions: OVCAR-3, 48 h, read-out: Activity; procedure, shortened: as §2
SK-OV-3 = assay: Growth inhibition of human SKOV3 cells after 48 hrs by sulforhodamine B assay; assay type: functional; conditions: SK-OV-3, 48 h; procedure, shortened: as §3
[4] = Growth inhibition of human NCI-ADR-RES cells after 48 hrs by sulforhodamine B assay; assay type: functional; procedure, shortened: as §4
NCI-H226 = assay: Growth inhibition of human NCI-H226 cells after 48 hrs by sulforhodamine B assay; assay type: functional; conditions: NCI-H226, 48 h; procedure, shortened: as §4
OVCAR-5 = assay: Growth inhibition of human OVCAR5 cells assessed as cell growth at 10 uM after 48 hrs by sulforhodamine B assay; assay type: functional; conditions: OVCAR-5, 48 h, read-out: Activity; procedure, shortened: as §2
NCI-H460 = assay: Growth inhibition of human NCI-H460 cells after 48 hrs by sulforhodamine B assay; assay type: functional; conditions: NCI-H460, 48 h; procedure, shortened: as §4
OVCAR-8 = assay: Growth inhibition of human OVCAR8 cells after 48 hrs by sulforhodamine B assay; assay type: functional; conditions: OVCAR-8, 48 h; procedure, shortened: as §4

Structure (SMILES) | growth at 10 µM (IGROV-1) | growth at 10 µM (MCF7) | IC50 [1] | growth at 10 µM (NCI-H322M) | GI50 (SN12C) | GI50 (U-251) | GI50 (MDA-MB-435) | GI50 (UO-31) | GI50 (PC-3) | growth at 10 µM (T47D) | GI50 (BT-549) | GI50 [2] | growth at 10 µM (DU-145) | growth at 10 µM (SK-MEL-28) | growth at 10 µM [3] | growth at 10 µM (ACHN) | GI50 (MOLT-4) | growth at 10 µM (OVCAR-3) | GI50 (SK-OV-3) | GI50 [4] | further results
CC(C)=CCC/C(C)=C/CC/C(C)=C/CC[C@]1(C)CCc2c3c(c(C)c(C)c2O1)OCN(CCCCO)C3 | 48.2% | 10.1% | 2.2 µM | 84.8% | 7.98 µM | 1.55 µM | 4.68 µM | 8.83 µM | 8.37 µM | 59.1% | > 10 µM | > 10 µM | 88.8% | 106% | 108% | 78.8% | 3.46 µM | 79.9% | 5.41 µM | > 10 µM | GI50 (NCI-H226): > 10 µM; growth at 10 µM (OVCAR-5): 83.1%; GI50 (NCI-H460): 1.94 µM; GI50 (OVCAR-8): > 10 µM
CC(C)=CCC/C(C)=C/CC/C(C)=C/CC[C@]1(C)CCc2c3c(cc(C)c2O1)OCN(CCc1ccc(O)cc1)C3 | 0.45% | -86.3% | 0.91 µM | 29.7% | 4.9 µM | 4.32 µM | 4.54 µM | 4.42 µM | 5.07 µM | 6.16% | 7.06 µM | 6.29 µM | 42.1% | -83.8% | 90.7% | 91% | 2.42 µM | 36.4% | 6.2 µM | 5.93 µM | GI50 (NCI-H226): 5.4 µM; growth at 10 µM (OVCAR-5): 91.2%; GI50 (NCI-H460): 1.12 µM; GI50 (OVCAR-8): 5.84 µM
CC(C)=CCC/C(C)=C/CC/C(C)=C/CC[C@]1(C)CCc2c3c(cc(C)c2O1)OCN(CCCCCO)C3 | 53.1% | -63.6% | 0.7 µM | 16.8% | 5.56 µM | 5.71 µM | 5.8 µM | 4.64 µM | 5.71 µM | 59.5% | 7.34 µM | 7.26 µM | 37.2% | 34.7% | 90.5% | 81.6% | 5.87 µM | 54.6% | 6.85 µM | 5.89 µM | GI50 (NCI-H226): 6.19 µM; growth at 10 µM (OVCAR-5): 87.3%; GI50 (NCI-H460): 5.18 µM; GI50 (OVCAR-8): 6.39 µM
COc1ccc(CCN2COc3cc(C)c4c(c3C2)CC[C@@](C)(CC/C=C(\C)CC/C=C(\C)CCC=C(C)C)O4)cc1OC | 31.8% | -65.7% | 0.87 µM | 4.19% | 1.63 µM | 1.67 µM | 1.66 µM | 1.63 µM | 1.87 µM | 31.2% | 1.97 µM | 2.3 µM | -4.93% | -55.6% | 85.5% | 75.7% | 2.32 µM | -22.9% | 1.9 µM | 2.02 µM | GI50 (NCI-H226): 2 µM; growth at 10 µM (OVCAR-5): 42.7%; GI50 (NCI-H460): 2.18 µM; GI50 (OVCAR-8): 2.2 µM
